# Most compounds without a hit are left out; they make up all but 6.7% or so of the library.
# Beta cell apopt – blocks beta cell apoptosis; hit rate 0.8% among 300,000; protection from apoptosis, % (no concentration beside the values); INS-1E cytokine-induced death, ATP luminescence, 48 h; percent of positive-control rescue, neutral wells zero; AID 435005;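 active means Every replicate reaches about 75%, or at least half do and their mean reaches it too, limit read from the data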;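 further: 0% = cytokine-treated negative control wells and 100% = positive control rescue; higher means more ATP so stronger rescue from cytokine killing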
# PREPL inh – inhibitors of human prolyl oligopeptidase-like enzyme PREPL; Q4J6C6; inhibition, % at 5.96 µM; hit rate 0.68% among 320,000; recombinant PREPL, fluorescence polarization activity-based probe; AID 2751; in the data active means inhibition above about 43%;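 further: 0% = enzyme with DMSO and 100% = wells lacking enzyme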
# Target sequence (Q4J6C6 whole entry, looked up): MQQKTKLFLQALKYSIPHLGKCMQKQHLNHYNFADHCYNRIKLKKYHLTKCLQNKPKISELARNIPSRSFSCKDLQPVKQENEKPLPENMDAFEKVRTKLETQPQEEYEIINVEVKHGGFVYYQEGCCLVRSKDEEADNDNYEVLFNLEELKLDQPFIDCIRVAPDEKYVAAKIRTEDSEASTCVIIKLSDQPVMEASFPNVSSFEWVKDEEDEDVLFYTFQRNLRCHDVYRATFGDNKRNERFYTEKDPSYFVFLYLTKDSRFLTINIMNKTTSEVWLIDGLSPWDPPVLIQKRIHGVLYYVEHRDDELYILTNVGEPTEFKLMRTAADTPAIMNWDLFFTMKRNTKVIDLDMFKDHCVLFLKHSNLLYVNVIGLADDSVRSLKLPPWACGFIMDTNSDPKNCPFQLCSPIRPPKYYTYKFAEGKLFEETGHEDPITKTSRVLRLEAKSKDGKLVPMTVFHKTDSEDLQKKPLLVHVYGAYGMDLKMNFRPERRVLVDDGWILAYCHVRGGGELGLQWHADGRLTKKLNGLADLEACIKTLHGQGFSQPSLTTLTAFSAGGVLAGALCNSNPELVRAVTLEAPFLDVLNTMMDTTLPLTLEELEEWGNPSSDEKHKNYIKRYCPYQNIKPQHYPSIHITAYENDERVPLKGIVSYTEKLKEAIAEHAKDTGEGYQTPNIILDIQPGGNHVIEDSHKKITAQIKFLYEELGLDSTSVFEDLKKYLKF
# NR3A LBD binder – NR3A (human) ligand-binding domain modulation; NR3A LBD differential scanning fluorimetry, Tm shift; 0% = protein alone, 100% = glycine-bound protein; hit rate 2.5% among 340,000; Tm shift relative to glycine control, % at 25 µM;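 active means melting temperature shift of at least 10% of the positive control shift, at one fixed dose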
# CSC inhib – cancer stem cell inhibition. cancer stem cell-like cells viability, luminescence. inhibition, % at 7.5 µM. hit rate 1.1% among 300,000. AID 2717; in the data active means inhibition above about 75%; tested in HMLE shEcad cells
# T cruzi repl – T. cruzi replication inhibition; T. cruzi beta-gal in NIH3T3, luminescence, 90 h; hit rate 1.4% among 300,000; inhibition, % (no concentration beside the values);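 active means mean inhibition across valid replicates above about 55%, limit read from the data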;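 further: signal also drops with host cell toxicity which is not excluded here; 0% = plate median of DMSO wells and 100% = zero luminescence signal; higher percent means less beta-gal luminescence so fewer parasites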
#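 Assay system: NIH/3T3 fibroblasts plus reporter T. cruzi. Amount: NIH/3T3 cells, 5,000 per well. Buffer or medium: DMEM, 2% fetal bovine serum. Doses: compound pinned at 50 nL/well, DMSO. Schedule: ≥90 h infection period, 3 h prior cell attachment. Signal: luminescent β-galactosidase signal after 60 min lysis. Read-out: parasite load inhibition, %.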
# CHOP inh – inhibitors of CHOP induction in ER stress response; inhibition, % at 10 µM; AID 2732; hit rate 3.8% among 220,000; CHO-K1 CHOP-promoter luciferase, tunicamycin-induced, 15-18 h;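 active means compounds that reduced the stress-induced luciferase reporter signal by more than about 70% of percent inhibition, limit read from the data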;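 further: 0% = tunicamycin plus vehicle and 100% = wells without tunicamycin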
# Active calls of the source: *; nt = no result shown.
SMILES,Beta cell apopt,PREPL inh,NR3A LBD binder,CSC inhib,T cruzi repl,CHOP inh
COc1ccccc1CNS(=O)(=O)CCNC1CC1,nt,nt,1.6,nt,nt,nt
COc1ccc(CC(=O)Nc2nc(-c3ccncc3)cs2)cc1,-9.1,-1.0,-0.5,-43.3,66.9*,0.7
CC(C(=O)O)c1ccc(C(=O)c2cccs2)cc1 (centres undefined),-1.6,10.4,-0.8,-1.4,nt,nt
Cc1ccccc1CSc1nc2n(n1)C(c1cccs1)C1=C(CCCC1=O)N2 (centres undefined),7.0,-14.0,-9.6,-0.8,11.9,77.5*
CCc1nnc(NC(=O)c2ccc(S(=O)(=O)N(C)Cc3ccccc3)cc2)o1,6.7,-1.2,-4.7,25.1,-5.5,nt
CC(C)=C1SC(N2CCOCC2)=NC1=O,1.6,-8.9,0.1,-6.8,-1.5,-9.8
CCN(CC)c1ccc2c(Cl)cc(=O)oc2c1,-2.5,4.2,0.8,-8.2,-3.7,93.8*
CS(=O)(=O)c1ccc(C(=O)OCc2nnc(-c3ccc(Cl)cc3)o2)cc1[N+](=O)[O-],-15.1,35.4,0.9,47.6,10.0,79.2*
CCCCNC(=O)Cn1c(=O)oc2cc(S(=O)(=O)N3CC(C)CC(C)C3)ccc21 (centres undefined),-0.3,-6.5,-0.9,3.7,-4.5,93.9*
COc1ccc(NS(=O)(=O)c2ccc(O)c(NC(=O)c3ccc(S(=O)(=O)N4CCCC4)cc3)c2)cc1,-3.7,15.3,3.8,-1.6,-11.3,9.1
CCOC(=O)c1nc(NNC(=O)c2ccc([N+](=O)[O-])cc2)sc1C,103.3*,6.2,-7.0,65.0,41.2,nt
O=C1c2ccccc2NC(c2ccc(-c3ccc(Br)cc3)o2)N1O (centres undefined),9.5,16.1,5.7,103.3*,20.7,63.2
CC1CC(C)CN(S(=O)(=O)c2ccc(C(=O)NCCCn3ccnc3)cc2)C1 (centres undefined),113.8*,0.0,-3.1,100.5*,28.8,nt
Nc1ccccc1Nc1cc(-c2ccccc2)nn1-c1ccccc1,-2.1,14.7,-9.0,10.6,54.7*,34.6
N/C(=N\O)c1ccc(Cl)cc1Cl,2.5,-1.5,1.0,3.0,-2.9,-5.5
CC(C)(O)C#Cc1ccc(C(=O)NCc2ccccc2F)cc1,0.5,11.0,1.4,-5.6,-1.0,-20.0
CC(=O)/C(C#N)=C1\NC(=O)C(Cc2ccccc2C)S1 (centres undefined),-3.2,11.5,-0.3,45.6,16.7,8.3
O=C(/C=C/c1ccc([N+](=O)[O-])s1)N1CCCCC1,-35.6,11.4,1.2,-0.2,0.1,-43.9
O=C(O)c1ccccc1OC(C(=O)Nc1cc(Cl)cc(Cl)c1)c1ccccc1 (centres undefined),17.5,-6.4,23.0*,6.8,20.8,nt
CN(C)CCCN(C(=O)c1ccc(S(=O)(=O)N2CCc3ccccc3C2)cc1)c1nc2ccc(F)cc2s1,62.3,3.7,3.8,91.1*,24.8,nt
O=C(Nc1cccc(Br)c1)c1ccc2nc(N3C(=O)CCC3=O)sc2c1,-3.8,1.1,13.8*,-9.5,-12.3,-18.5
CC1=CN2C(=N)/C(=C/c3ccc(Sc4ccc(Cl)cc4)o3)C(=O)N=C2S1,-10.3,4.2,9.3,33.5,-6.8,76.7*
Cc1c(CN2CCC(Oc3ccc(C(=O)N4CCCCC4)cc3)CC2)cnn1C,5.9,5.2,1.6,14.2,-0.6,nt
Clc1ccc(C2Nc3cccc4cccc(c34)N2)cc1,-3.6,40.7,3.2,5.0,-5.9,nt
CC(C)CN(C(=O)CSc1nc2ccccc2o1)c1c(N)n(Cc2ccccc2)c(=O)[nH]c1=O,-1.4,0.6,0.5,nt,nt,nt
SMILES,Beta cell apopt,PREPL inh,NR3A LBD binder,CSC inhib,T cruzi repl,CHOP inh
NS(=O)(=O)c1ccc(NC(=O)/C=C/c2ccc(S(=O)(=O)NCc3ccco3)cc2)cc1,-3.0,-11.3,38.5*,9.5,-1.2,nt
O=C(Nc1ccc2c(c1)OCCO2)C(=O)c1c[nH]c2ccccc12,19.0,11.8,-23.6,106.7*,-1.2,nt
O=C(COc1ccc(Cl)cc1Br)NC(=O)NCc1ccccc1,5.0,-11.2,-6.3,nt,4.8,84.2*
CCOc1ccc2nc(NC(=O)c3ccco3)sc2c1,26.7,4.8,7.9,65.3,-8.7,nt
CC1C(=O)C(C)C(c2cc(Cl)ccc2O)NC1c1cc(Cl)ccc1O (centres undefined),4.3,19.1,26.8*,47.8,31.7,nt
COc1ccc(NC(=O)CSc2nnc(NC(=O)c3ccc(S(=O)(=O)N4CCOCC4)cc3)s2)cc1,-0.2,2.4,31.1*,-4.7,0.9,2.5
C=CCSc1nc2sc3c(c2c(=O)n1-c1ccccc1)CCN(C)C3,-1.9,10.9,-2.3,-13.2,56.1*,nt
CCOc1ccccc1CN1CCNC(=O)C1CC(=O)NC1CCCCCCC1 (centres undefined),-3.4,15.1,-0.9,-9.3,25.5,nt
NC(=O)COC(=O)CCCSc1nc2ccccc2s1,-2.3,-0.1,0.9,-5.1,1.4,9.2
Cc1c(NC(=O)C2CCN(S(=O)(=O)c3ccc(Cl)cc3)CC2)c(=O)n(-c2ccccc2)n1C,-10.5,12.3,12.7*,-19.3,-1.9,6.5
CCn1nc(NC(=O)C2CCCO2)c2cc3cc(C)ccc3nc21 (centres undefined),2.3,6.0,-1.9,-2.5,-2.5,4.0
Cc1ccc(C(=O)c2oc3ccccc3c2NC(=O)c2cc(-c3ccccc3O)n[nH]2)cc1,7.0,0.5,31.4*,-4.5,23.8,60.7
O=C(Nc1nnc(-c2ccccc2)o1)Nc1ccc(F)cc1F,0.9,-2.0,0.4,nt,-26.6,-15.2
Oc1ccc2ccccc2c1CNc1ccc(Br)cc1,-10.7,1.9,14.9*,31.4,5.8,nt
CC#CC[N+](C)(C)CCCCCCCC,130.5*,13.7,0.0,3.8,-23.2,-3.4
NC(=O)C1CCN(C(=O)CC2(CC(=O)O)CCCCC2)CC1,-6.6,-2.7,-0.8,-7.3,-19.9,-1.8
Cc1ccc(-c2nnc(Nc3ccccc3)o2)cc1,8.5,11.8,-1.2,31.8,-9.1,83.6*
Cc1cccc(NC(=O)CSc2nnc(Cn3nnc(-c4ccccc4)n3)n2-c2ccccc2)c1,0.7,-0.9,-6.8,-4.1,4.9,78.1*
